Read-outs that look alike come from different tables or passages of the source.
Assays:
[1] = Safety and tolerability assessment in the phase 1 study; assay type: in vivo, human
Summary of the method: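 Healthy postmenopausal smokers and nonsmokers received oral test compound 30 mg on Day 1 after a 10-h fast. Oral fluvoxamine 50 mg was given on Day 3 evening, twice daily on Days 4–9, and on Day 10 morning. On Day 7 the test compound was co-dosed fasted. AEs were recorded from consent to end of study, in all subjects dosed at least once.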

[2] = assay type: in vitro ADME, human; conditions: preliminary assay; rate of degradation could not be determined precisely
[3] = 20‐ to 60‐mg dose range; cited from earlier work
[4] = fezolinetant 45 mg, pooled 12-week data, cited from earlier work
[5] = assay type: in vivo, human
[6] = fezolinetant + fluvoxamine vs fezolinetant alone

Row | metabolic stability [2] | Tmax ([5]; female, human, plasma, oral, 30 mg) [h] | tmax, Median [min–max] ([5]; fezolinetant 30 mg + fluvoxamine, nonsmoker n = 9) | tmax, Median [min–max] ([5]; fezolinetant 30 mg + fluvoxamine, smoker n = 9) | tmax, Median [min–max] ([5]; fezolinetant 30 mg alone, nonsmoker n = 9) | tmax, Median [min–max] ([5]; fezolinetant 30 mg alone, smoker n = 9) | increase in half-life on co-administration with fluvoxamine [5, 6] [fold] | increase in total exposure on co-administration with fluvoxamine [5, 6] | exposure decrease by smoking ([5]; smokers vs nonsmokers) | SMILES | subjects with TEAEs, overall ([1]; all treatment periods, 18 TEAEs, 18 subjects enrolled) [%] | safety and tolerability ([1]; single oral 30-mg dose of fezolinetant co-administered with fluvoxamine, healthy postmenopausal women) | dose dependence of Cmax and total exposure (AUC) [3] | LS mean difference in VMS frequency versus placebo ([4]; current smokers) | LS mean difference in VMS frequency versus placebo ([4]; former/never smokers) | dizziness (TEAE), subjects reporting ([1]; 18 subjects) | erythema (TEAE), subjects reporting ([1]; 18 subjects) [%] | orthostatic intolerance (TEAE), subjects reporting ([1]; 18 subjects) | subjects with TEAE considered drug related by the investigator ([1]; 18 subjects) [%]
1 | highly stable | 1 | 1.50 [1.00‐4.00] h | 1.50 [1.48‐4.00] h | 1.00 [0.983‐2.00] h | 1.00 [1.00‐1.50] h | ~5.6 | approximately 9 fold | about 50% | Cc1nsc(-c2nnc3n2CCN(C(=O)c2ccc(F)cc2)[C@@H]3C)n1 [Fezolinetant] | 44.4 | safe and well tolerated | increased linearly | −3.48 | −2.32 |  |  |  | 
2 |  |  |  |  |  |  |  |  |  | COCCCC/C(=N\OCCN)c1ccc(C(F)(F)F)cc1 [fluvoxamine] |  |  |  |  |  | one subject | 11.1 | one subject | 5.6

Source: publication PMC11937985 (Journal of Clinical Pharmacology, 2024)
